According to ChEMBL document CHEMBL2010704 (J Med Chem, 2012):
The source made the active and inactive calls. The rule behind the calls is not given here.

Key:
ABCG2 [1] = biological target: T1, ABCG2 (Homo sapiens, UniProt Q9UNQ0); experiment: Inhibition of ABCG2-mediated mitoxantrone efflux in HEK293 cells at 1 uM by flow cytometry relative to 5 uM of GF120918; assay type: cell-based; settings: HEK293 cells with ABCG2-mediated efflux, probe mitoxantrone
T1 sequence (Q9UNQ0 whole entry): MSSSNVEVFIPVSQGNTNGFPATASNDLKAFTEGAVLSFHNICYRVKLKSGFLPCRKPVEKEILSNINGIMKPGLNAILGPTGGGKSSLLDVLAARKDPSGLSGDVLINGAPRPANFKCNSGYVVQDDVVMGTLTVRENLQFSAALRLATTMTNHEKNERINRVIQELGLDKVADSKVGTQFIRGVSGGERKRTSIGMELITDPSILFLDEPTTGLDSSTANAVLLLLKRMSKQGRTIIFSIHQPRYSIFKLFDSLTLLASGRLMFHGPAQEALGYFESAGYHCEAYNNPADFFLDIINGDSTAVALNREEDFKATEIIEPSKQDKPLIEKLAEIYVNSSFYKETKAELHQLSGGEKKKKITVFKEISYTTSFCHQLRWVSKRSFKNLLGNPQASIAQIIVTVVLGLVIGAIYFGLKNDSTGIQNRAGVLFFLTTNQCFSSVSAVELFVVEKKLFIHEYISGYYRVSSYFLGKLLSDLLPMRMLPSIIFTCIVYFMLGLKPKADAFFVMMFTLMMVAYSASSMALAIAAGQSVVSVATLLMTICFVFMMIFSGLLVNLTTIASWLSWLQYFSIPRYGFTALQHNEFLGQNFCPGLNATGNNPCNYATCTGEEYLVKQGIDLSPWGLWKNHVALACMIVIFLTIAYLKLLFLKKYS
Method in brief: (§1)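 HEK293-ABCG2 cells seeded at 1 × 10^5 cells/well and grown 48 h, then loaded with 5 μM mitoxantrone for 30 min at 37 °C with or without compound. Cells washed in PBS and trypsinized; intracellular fluorescence read by flow cytometry on at least 10,000 events. […] IC50 from a concentration range; mean ± SD, n ≥ 3.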

ABCG2 [2] = biological target: T1, ABCG2; experiment: Inhibition of ABCG2-mediated mitoxantrone efflux in HEK293 cells at 5 uM by flow cytometry relative to 5 uM of GF120918; assay type: cell-based; settings: HEK293 cells with ABCG2-mediated efflux, probe mitoxantrone; method in brief: as §1
[3] = biological target: T2, Broad substrate specificity ATP-binding cassette transporter ABCG2 (Homo sapiens, UniProt Q9UNQ0); experiment: Inhibition of ABCG2-mediated mitoxantrone efflux in HEK293 cells by flow cytometry; assay type: cell-based
T2 sequence (Q9UNQ0 whole entry): T1 sequence (Q9UNQ0 whole entry)
Method in brief: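 HEK293-ABCG2 cells seeded at 1 × 10^5 cells/well and grown 48 h, then loaded with 5 μM mitoxantrone for 30 min at 37 °C with or without compound. Cells washed in PBS and trypsinized; intracellular fluorescence read by flow cytometry on at least 10,000 events.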

P-glycoprotein (ABCB1) [4] = biological target: T3, P-glycoprotein (ABCB1) (Homo sapiens, UniProt P08183); experiment: Inhibition of P-glycoprotein/ABCB1-mediated mitoxantrone efflux in HEK293 cells at 1 uM by flow cytometry relative to 5 uM of GF120918; assay type: cell-based; settings: HEK293 cells with P-glycoprotein/ABCB1-mediated efflux, probe mitoxantrone
P-glycoprotein (ABCB1) [5] = biological target: T3, P-glycoprotein (ABCB1); experiment: Inhibition of P-glycoprotein/ABCB1-mediated mitoxantrone efflux in HEK293 cells at 5 uM by flow cytometry relative to 5 uM of GF120918; assay type: cell-based; settings: HEK293 cells with P-glycoprotein/ABCB1-mediated efflux, probe mitoxantrone
MRP1 (ABCC1) = MRP1 (ABCC1) (Homo sapiens, UniProt P33527); experiment: Inhibition of MRP1/ABCC1-mediated calcein efflux in HEK293 cells at 1 uM by flow cytometry relative to untreated control; assay type: cell-based; settings: HEK293 cells with MRP1/ABCC1-mediated efflux, probe calcein
ABCG2 [6] = experiment: Therapeutic index, ratio of GI50 for human HEK293 cells transfected with ABCG2 to IC50 for ABCG2-mediated mitoxantrone efflux in HEK293 cells; assay type: cell-based; settings: HEK293 cells transfected with ABCG2, probe mitoxantrone
Method in brief: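 Therapeutic index is IG50 for cytotoxicity (72-h MTT in HEK293-ABCG2 cells) divided by IC50 for inhibition of ABCG2-mediated mitoxantrone efflux measured by flow cytometry.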

[7] = biological target: T2, Broad substrate specificity ATP-binding cassette transporter ABCG2; experiment: Inhibition of ABCG2 expressed in human HEK293 assessed as potentiation of mitoxantrone-mediated cytotoxicity at 0.2 uM after 72 hrs by MTT assay relative to control; assay type: cell-based; settings: hek293, 72 h
Method in brief: (§2)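 Chemosensitization: HEK293-ABCG2 cells seeded at 1 × 10^4 cells/well, left overnight, then co-treated for 72 h at 37 °C, 5% CO2 with compound plus increasing mitoxantrone or SN-38 (0−0.5 μM). Viability measured by MTT and expressed as % of untreated control. Mean ± SD from at least three independent experiments, each in triplicate.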

HEK293 [8] = experiment: Drug metabolism in human HEK293 cells transfected with ABCG2 at 0.2 to 1 uM after 72 hrs; assay type: ADME, cell-based; settings: hek293, 72 h
[9] = biological target: T2, Broad substrate specificity ATP-binding cassette transporter ABCG2; experiment: Inhibition of ABCG2 expressed in human HEK293 assessed as potentiation of SN-38-mediated cytotoxicity at 0.2 uM after 72 hrs by MTT assay relative to control; assay type: cell-based; settings: hek293, 72 h; method in brief: as §2
HEK293 [10] = experiment: Effect on ABCG2 expression in human HEK293 cells at 0.2 to 10 uM after 72 hrs by Western blotting analysis; assay type: functional, cell-based
HEK293 [11] = experiment: Drug uptake in human HEK293 cells transfected with ABCG2 after 30 mins by LC-ESI-MS/MS analysis relative to control; assay type: ADME, cell-based; settings: hek293, 0.5 h
HEK293 [12] = experiment: Drug uptake in human HEK293 cells transfected with ABCG2 after 30 mins by LC-ESI-MS/MS analysis in presence of GF120918 relative to control; assay type: ADME, cell-based; settings: hek293, 0.5 h
[13] = biological target: T2, Broad substrate specificity ATP-binding cassette transporter ABCG2; experiment: Noncompetitive inhibition of ABCG2 expressed in HEK293 cells in presence of mitoxantrone; assay type: cell-based
HEK293 [14] = experiment: Cytotoxicity against human control HEK293 cells assessed as cell death at 100 uM after 72 hrs by MTT assay; settings: hek293, 72 h
[15] = tested on: P-glycoprotein 1 (Homo sapiens); experiment: Inhibition of P-glycoprotein/ABCB1-mediated mitoxantrone efflux in HEK293 cells at 5 uM by flow cytometry relative to untreated control; settings: HEK293 cells with P-glycoprotein/ABCB1-mediated efflux, probe mitoxantrone
[16] = Cytotoxicity against human HEK293 cells transfected with ABCG2 after 72 hrs by MTT assay; assay type: ADME, cell-based; settings: read-out: IG50
Method in brief: (§3)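 HEK293-ABCG2 cells (DMEM high glucose, 10% FBS, 0.75 mg/mL G418) seeded at 1 × 10^4 cells/well, left overnight, then exposed to increasing compound concentrations (up to 100 μM) for 72 h at 37 °C, 5% CO2. Viability read by MTT colorimetric assay and expressed as % of control cells in medium with 0.1% DMSO (v/v).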

HEK293 [17] = experiment: Cytotoxicity against human HEK293 cells transfected with ABCG2 at 10 uM after 72 hrs by MTT assay; assay type: ADME, cell-based; settings: hek293, 72 h; method in brief: as §3

Sequence of MRP1 (ABCC1) (P33527 whole entry): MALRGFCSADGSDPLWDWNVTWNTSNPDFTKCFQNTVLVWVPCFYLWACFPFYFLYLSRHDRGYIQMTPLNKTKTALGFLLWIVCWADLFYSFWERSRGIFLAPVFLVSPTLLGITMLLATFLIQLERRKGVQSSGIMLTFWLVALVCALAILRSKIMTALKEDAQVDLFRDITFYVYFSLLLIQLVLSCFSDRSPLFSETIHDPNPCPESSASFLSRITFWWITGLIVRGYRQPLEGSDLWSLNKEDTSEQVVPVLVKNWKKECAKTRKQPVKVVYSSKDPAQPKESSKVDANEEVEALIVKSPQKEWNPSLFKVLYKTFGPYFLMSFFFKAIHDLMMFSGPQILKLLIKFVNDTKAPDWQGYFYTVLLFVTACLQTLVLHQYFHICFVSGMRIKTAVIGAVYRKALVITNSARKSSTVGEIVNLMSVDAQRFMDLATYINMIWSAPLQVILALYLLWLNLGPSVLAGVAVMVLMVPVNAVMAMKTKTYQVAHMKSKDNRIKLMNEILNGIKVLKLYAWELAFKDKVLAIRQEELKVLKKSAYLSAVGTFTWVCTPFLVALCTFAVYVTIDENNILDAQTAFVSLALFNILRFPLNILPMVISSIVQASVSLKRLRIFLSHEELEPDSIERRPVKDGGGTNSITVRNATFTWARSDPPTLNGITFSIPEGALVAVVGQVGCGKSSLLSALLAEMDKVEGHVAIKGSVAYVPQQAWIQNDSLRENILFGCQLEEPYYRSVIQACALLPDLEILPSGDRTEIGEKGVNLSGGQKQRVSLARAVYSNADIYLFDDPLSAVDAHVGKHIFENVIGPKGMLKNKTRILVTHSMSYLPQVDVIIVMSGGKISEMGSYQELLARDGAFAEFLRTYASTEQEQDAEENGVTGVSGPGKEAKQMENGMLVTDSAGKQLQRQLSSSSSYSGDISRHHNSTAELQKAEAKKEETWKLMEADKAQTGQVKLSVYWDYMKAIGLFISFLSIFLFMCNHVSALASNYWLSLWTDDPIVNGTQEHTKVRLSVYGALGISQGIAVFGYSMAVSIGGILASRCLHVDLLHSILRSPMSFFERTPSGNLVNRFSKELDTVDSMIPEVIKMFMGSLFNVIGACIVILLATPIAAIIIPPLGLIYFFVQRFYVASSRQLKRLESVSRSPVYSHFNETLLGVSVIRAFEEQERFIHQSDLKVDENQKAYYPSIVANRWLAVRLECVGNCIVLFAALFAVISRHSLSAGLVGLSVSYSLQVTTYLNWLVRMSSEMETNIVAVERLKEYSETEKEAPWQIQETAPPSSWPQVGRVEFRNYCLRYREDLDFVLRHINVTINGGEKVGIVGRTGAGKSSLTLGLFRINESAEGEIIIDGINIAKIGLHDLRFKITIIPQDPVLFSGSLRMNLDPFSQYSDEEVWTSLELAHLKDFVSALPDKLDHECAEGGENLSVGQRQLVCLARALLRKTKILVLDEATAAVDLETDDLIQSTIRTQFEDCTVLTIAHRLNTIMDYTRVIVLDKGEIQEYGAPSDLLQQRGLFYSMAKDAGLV
T3 sequence (P08183 whole entry): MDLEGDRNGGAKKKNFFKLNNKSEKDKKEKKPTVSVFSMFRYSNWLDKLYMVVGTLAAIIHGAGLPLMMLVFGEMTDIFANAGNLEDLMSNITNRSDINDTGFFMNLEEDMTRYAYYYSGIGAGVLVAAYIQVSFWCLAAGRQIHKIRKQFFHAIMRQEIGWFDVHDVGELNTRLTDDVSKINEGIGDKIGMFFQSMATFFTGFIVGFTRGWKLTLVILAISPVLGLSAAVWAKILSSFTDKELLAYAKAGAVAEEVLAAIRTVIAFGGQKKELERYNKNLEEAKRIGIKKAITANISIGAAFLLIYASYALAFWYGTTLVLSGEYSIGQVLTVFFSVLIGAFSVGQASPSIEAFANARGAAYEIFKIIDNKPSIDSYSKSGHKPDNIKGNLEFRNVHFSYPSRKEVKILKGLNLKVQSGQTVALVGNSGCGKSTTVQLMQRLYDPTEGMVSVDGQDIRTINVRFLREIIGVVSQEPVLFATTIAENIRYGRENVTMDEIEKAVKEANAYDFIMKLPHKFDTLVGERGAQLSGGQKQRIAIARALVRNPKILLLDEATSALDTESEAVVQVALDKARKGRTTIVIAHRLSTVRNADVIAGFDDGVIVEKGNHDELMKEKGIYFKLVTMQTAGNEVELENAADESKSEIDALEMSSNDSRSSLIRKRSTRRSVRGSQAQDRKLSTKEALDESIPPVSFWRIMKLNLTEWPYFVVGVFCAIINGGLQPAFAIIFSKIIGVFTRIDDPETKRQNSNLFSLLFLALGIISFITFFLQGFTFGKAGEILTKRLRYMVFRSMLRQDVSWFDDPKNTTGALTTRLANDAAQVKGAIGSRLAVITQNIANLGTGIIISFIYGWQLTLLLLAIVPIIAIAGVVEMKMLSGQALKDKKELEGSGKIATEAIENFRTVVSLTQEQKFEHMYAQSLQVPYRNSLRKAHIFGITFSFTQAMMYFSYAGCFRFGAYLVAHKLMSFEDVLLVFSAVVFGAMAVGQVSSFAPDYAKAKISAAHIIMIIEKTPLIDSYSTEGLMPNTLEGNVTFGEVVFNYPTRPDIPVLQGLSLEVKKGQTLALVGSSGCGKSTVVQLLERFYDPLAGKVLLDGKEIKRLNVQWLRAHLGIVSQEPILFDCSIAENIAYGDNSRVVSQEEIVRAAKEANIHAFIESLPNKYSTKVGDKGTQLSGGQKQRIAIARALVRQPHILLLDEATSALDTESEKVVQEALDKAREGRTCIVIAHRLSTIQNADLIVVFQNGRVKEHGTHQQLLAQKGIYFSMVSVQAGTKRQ

## O=C(c1cc(=O)c2c(OCc3ccccc3)cccc2o1)N1CCN(c2ccccc2)CC1
ABCG2 [1]
  inhibition at 1 µM: 21.3%
ABCG2 [2]
  inhibition at 5 µM: 66.1%

## O=C(c1cc(=O)c2c(OCc3ccccc3)cccc2o1)N1CCN(c2ccccn2)CC1
ABCG2 [1]
  inhibition at 1 µM: 18.1%
ABCG2 [2]
  inhibition at 5 µM: 46.2%

## COc1ccc2[nH]cc(CCNC(=O)c3cc(=O)c4c(OCc5ccc(Br)cc5)cccc4o3)c2c1
[3]
  IC50: 110 nM
P-glycoprotein (ABCB1) [4]
  inhibition at 1 µM: -1.75%
P-glycoprotein (ABCB1) [5]
  inhibition at 5 µM: -16.1%
MRP1 (ABCC1)
  inhibition at 1 µM: 2.58%
ABCG2 [6]
  selectivity ratio: 2000
[7]
  inhibition (INH): Active
HEK293 [8]
  Drug metabolism: Not Active
[9]
  inhibition (INH): Active
HEK293 [10]
  Activity: inactive
HEK293 [11]
  Drug uptake: Not Active
HEK293 [12]
  Drug uptake: Not Active
[13]
  inhibition (INH): Active
HEK293 [14]
  Activity: < 25%
[15]
  inhibition at 5 µM: 2.86%

## COc1ccc2[nH]cc(CCNC(=O)c3cc(=O)c4c(OCc5ccccc5)cccc4o3)c2c1
[3]
  IC50: 180 nM
P-glycoprotein (ABCB1) [4]
  inhibition at 1 µM: -9.11%
P-glycoprotein (ABCB1) [5]
  inhibition at 5 µM: -19.4%
MRP1 (ABCC1)
  inhibition at 1 µM: 1.91%
[16]
  GI50 at 72 h: 35000 nM
HEK293 [17]
  Activity: Non-toxic
[15]
  inhibition at 5 µM: 5.14%

## COc1ccc(CCNC(=O)c2cc(=O)c3c(OCc4ccccc4)cccc3o2)cc1OC
P-glycoprotein (ABCB1) [4]
  inhibition at 1 µM: -25.5%
P-glycoprotein (ABCB1) [5]
  inhibition at 5 µM: -22.9%
MRP1 (ABCC1)
  inhibition at 1 µM: 10.8%
[16]
  GI50 at 72 h: 60000 nM
HEK293 [17]
  Activity: 35%
HEK293 [10]
  Activity: inactive
HEK293 [11]
  Drug uptake: Not Active
HEK293 [12]
  Drug uptake: Not Active
[13]
  inhibition (INH): Active

## O=C(c1cc(=O)c2c(OCc3ccccc3)cccc2o1)N1CCN(Cc2ccccc2)CC1
ABCG2 [1]
  inhibition at 1 µM: 16.5%
ABCG2 [2]
  inhibition at 5 µM: 48.3%

## O=C(O)c1cc(=O)c2c(O)cccc2o1
ABCG2 [1]
  inhibition at 1 µM: -1.2%
ABCG2 [2]
  inhibition at 5 µM: -2%

## COc1ccc(CCOc2cccc3oc(C(=O)O)cc(=O)c23)cc1OC
ABCG2 [1]
  inhibition at 1 µM: 6.1%
ABCG2 [2]
  inhibition at 5 µM: 26.7%

## CC(C)=CCc1c(O)cc2oc(-c3ccccc3)cc(=O)c2c1O
ABCG2 [6]
  selectivity ratio: 40

## COc1ccc(CCNC(=O)c2cc(=O)c3c(O)cccc3o2)cc1OC
ABCG2 [1]
  inhibition at 1 µM: 34.4%
ABCG2 [2]
  inhibition at 5 µM: 62.5%
P-glycoprotein (ABCB1) [4]
  inhibition at 1 µM: -20.5%
P-glycoprotein (ABCB1) [5]
  inhibition at 5 µM: -29%
MRP1 (ABCC1)
  inhibition at 1 µM: 3.37%
[15]
  inhibition at 5 µM: 5.47%

## COc1ccc2[nH]cc(CCNC(=O)c3cc(=O)c4c(OCCc5ccccc5)cccc4o3)c2c1
[3]
  IC50: 160 nM
P-glycoprotein (ABCB1) [4]
  inhibition at 1 µM: -14%
P-glycoprotein (ABCB1) [5]
  inhibition at 5 µM: -14.8%
MRP1 (ABCC1)
  inhibition at 1 µM: 2.36%
[15]
  inhibition at 5 µM: 5.12%

## COc1ccc(CCNC(=O)c2cc(=O)c3c(OCCc4ccc(OC)c(OC)c4)cccc3o2)cc1OC
[3]
  IC50: 470 nM
P-glycoprotein (ABCB1) [4]
  inhibition at 1 µM: -16.6%
P-glycoprotein (ABCB1) [5]
  inhibition at 5 µM: -0.11%
MRP1 (ABCC1)
  inhibition at 1 µM: 5.57%
[15]
  inhibition at 5 µM: 10.8%

## COc1ccc2c3c([nH]c2c1)[C@H](CC(C)C)N1C(=O)[C@H](CCC(=O)OC(C)(C)C)NC(=O)[C@@H]1C3
[16]
  GI50 at 72 h: 18000 nM

## COc1ccc2[nH]cc(CCNC(=O)c3cc(=O)c4c(OCc5ccc(C)cc5)cccc4o3)c2c1
[3]
  IC50: 200 nM
P-glycoprotein (ABCB1) [4]
  inhibition at 1 µM: -4.29%
P-glycoprotein (ABCB1) [5]
  inhibition at 5 µM: -21.9%
MRP1 (ABCC1)
  inhibition at 1 µM: 1.13%
[15]
  inhibition at 5 µM: 3.09%

## O=C(c1cc(=O)c2c(O)cccc2o1)N1CCN(c2ccccc2)CC1
ABCG2 [1]
  inhibition at 1 µM: 5.5%
ABCG2 [2]
  inhibition at 5 µM: 9.8%
